A selection: hits, their analogues and other compounds. The true share with any hit is near 1.6%.
PPC-1+TRAIL kill = compounds killing PPC-1 cancer cells with TRAIL present, primary screen, TRAIL potentiator project, ATPLite luminescence, uHTS; PPC-1 cells + TRAIL, ATPLite viability luminescence; cell killing (% activity), % at 4 µM or 5 µM; 220,000 tested, 0.41% active; AID 1443, 2008;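 active means cell killing above 50% in the first pass at 4 µM, then a duplicate retest at 5 µM averaging 50% or more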;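 further: plate controls were cells with TRAIL plus DMSO for no effect and medium-only wells lacking cells for full effect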
C8 TRAIL sens = viability loss with TRAIL in NB7+C8 cells, primary screen, TRAIL sensitizer project, cell-based, ATPlite luminescence; inhibition (viability loss, TRAIL sensitization), % at 10 µM; 360,000 tested, 1% active;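 active means compounds causing at least 50% loss of cell viability in the single-dose screen, relative to plate controls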
FLuc inhib CS = firefly luciferase enzyme inhibitors, primary screen, artefact control for luciferase-based inhibitor screens, biochemical, luminescence, ATPLite. 200,000 tested, 1.5% active. 10 min. inhibition, % at 10 µM. Luciferin 4-monooxygenase (Photinus pyralis), P08659. AID 1006, 2008;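 active means inhibition above about 50% when tested at 10 µM, limit read from the data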
Target sequence (P08659 whole entry, looked up): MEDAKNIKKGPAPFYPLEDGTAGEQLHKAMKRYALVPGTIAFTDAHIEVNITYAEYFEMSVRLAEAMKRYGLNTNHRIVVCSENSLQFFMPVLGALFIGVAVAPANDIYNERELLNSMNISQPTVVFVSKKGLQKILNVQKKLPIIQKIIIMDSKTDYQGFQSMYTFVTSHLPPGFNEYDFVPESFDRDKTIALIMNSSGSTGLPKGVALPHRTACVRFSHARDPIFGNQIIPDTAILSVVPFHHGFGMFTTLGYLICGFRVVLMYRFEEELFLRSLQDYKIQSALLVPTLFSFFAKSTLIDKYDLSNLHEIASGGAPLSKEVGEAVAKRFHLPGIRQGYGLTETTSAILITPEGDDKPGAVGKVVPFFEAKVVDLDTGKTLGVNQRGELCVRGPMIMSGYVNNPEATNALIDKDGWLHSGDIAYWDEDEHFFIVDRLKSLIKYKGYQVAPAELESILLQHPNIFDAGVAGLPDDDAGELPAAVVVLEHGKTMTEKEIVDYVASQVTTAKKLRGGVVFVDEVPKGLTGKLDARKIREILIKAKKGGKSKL
Platelet DG rel = inhibitors of platelet dense granule secretion, primary screen, cell-based, MLPCN, human platelets | 300,000 tested, 0.22% active | inhibition, %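 (compounds screened at 7.5 µM in platelet-rich plasma)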 | AID 1663, 2009 | human platelet-rich plasma, SFLLRN dense granule ATP release, luminescence;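 active means mean replicate score, as percent of positive control, at or above 50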
FLuc act counter = FLuc activators, initial screening, artefact control for FLuc-dependent activation tests, biochemical, ATPlite luminescence. Luciferin 4-monooxygenase (Photinus pyralis), P08659. ATPlite luciferase biochemical, 10 min; 0 = ATP-free wells, 1 = DMSO control. activation factor at 10 µM. 200,000 tested, under 10 active. AID 1027, 2008;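 active means luciferase activation factor, scaled between plate controls, of at least 2 with compound at 10 µM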
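Material: Luciferase/luciferin reagent mix; Doses: test compounds dosed from 2 mM stocks in 100% DMSO; Schedule: 10 min incubation after luciferase reagent addition, room temperature; Measured by: luminescence from luciferase reaction; Read-out: luminescence gain marking luciferase activators.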
The depositor's hits bear a star; ? = inconclusive; . = no result given.

SMILES	PPC-1+TRAIL kill	C8 TRAIL sens	FLuc inhib CS	Platelet DG rel	FLuc act counter
CCN1CCC(O)(/C=C/c2ccc(C(C)C)cc2)C(C(=O)/C=C/c2ccc(C(C)C)cc2)C1 (stereo not drawn)	.	87*	.	.	.
O=c1c2ccccc2nc2sc(Nc3ccc(F)cc3)nn12	.	23	.	.	.
CC(C)(C)c1csc(NC(=O)Nc2ccccc2)n1	25	54*	46	-5	0.5
COc1ccc(C2C(C(=O)N3CCN(c4ccccc4F)CC3)c3ccccc3C(=O)N2C)cc1 (stereo not drawn)	5	67*	-7	-1	1.1
Nc1ccc(Cl)c(-c2nc3ncccc3o2)c1	10	-5	8	1	0.9
C=C(C)C(=O)Oc1ccc(N=Nc2ccc(C)cc2)ccc1=O	.	16	.	.	.
CC(C)c1ccc(OCC(=O)NC2=NCCS2)cc1	20	6	57*	0	0.4
COc1cc(C=O)ccc1OCc1ccc(Cl)nc1	1	5	59*	3	0.4
COc1cc(/C=N/N=C2/C(=O)Nc3ccccc32)ccc1O	22	74*	94*	-5	0.1
O=C(N/N=C/c1cc(Br)ccc1O)c1ccncc1	32	3	.	-18	.
S=c1[nH]ncn1/N=C/c1ccc(Br)cc1	-1	-7	4	5	1
COC1=CC(=O)c2ccccc2C1=O	.	88*	.	.	.
Cc1ccccc1C(=O)NNC(=O)c1ccc(F)cc1	2	-8	0	-3	1
O=C(c1ccco1)N1CCN(C(=O)C2Cc3ccccc3CN2S(=O)(=O)c2ccc(F)cc2)CC1 (stereo not drawn)	25	-11	-5	-7	1.1
O=C1C(=Cc2ccc(Cl)cc2)CCc2ccccc21	.	81*	.	.	.
COC(=O)c1c(-c2ccccc2)csc1NC1=NS(=O)(=O)c2ccccc21	40	73*	65*	1	0.3
COc1ccc(C(C[N+](=O)[O-])c2c(-c3ccccc3)cc3ccccn23)cc1OC (stereo not drawn)	10	11	-6	0	1.1
Fc1ccc(-n2nnc(-c3nccs3)n2)cc1	30	26	76*	10	0.2
O=C(CC1CCCCC1)c1c(O)c2ccccc2oc1=O	-2	54*	2	8	1
COc1ccc(C(O)c2nc(-c3ccc4ccccc4c3)cs2)cc1 (stereo not drawn)	.	12	.	.	.
O=C(Nc1ccc2c(c1)OCO2)c1noc2c1CCCCC2	34	47	57*	13	0.4
Fc1ccc(-c2ncc3ccccn23)cc1	20	0	4	-8	1
CC12CCC(CC1O)C2C(=O)O (stereo not drawn)	.	-12	.	.	.
Cc1ccc(C(=O)Nc2nc3ccccc3[nH]2)cc1	.	93*	.	16	.
O=C(O)c1cc(-c2ccc(-c3ccc(F)cc3)o2)nc2ccccc12	.	59*	.	1	.
SMILES	PPC-1+TRAIL kill	C8 TRAIL sens	FLuc inhib CS	Platelet DG rel	FLuc act counter
Nc1nc2ccccc2cc1C(=O)NCc1ccc(-c2ccccc2)cc1	.	8	.	.	.
O=C(Nc1ccc(OCC(F)(F)C(F)F)c(C(F)(F)F)c1)c1ccc(Cl)cc1	.	77*	.	0	.
O=[N+]([O-])c1ccc(N/N=C/c2cccc(O)c2O)c(S(=O)(=O)N2CCOCC2)c1	16	22	-4	-4	1
N#Cc1nc(-c2ccccc2)oc1N1CCC(C(N)=O)CC1	.	1	.	8	.
O=C1c2ccccc2C(c2nnnn2-c2ccc3c(c2)OCCO3)N1Cc1ccc(F)cc1 (stereo not drawn)	.	6	.	.	.
O=C1c2ccccc2CN2C(=O)c3ccccc3CN12	.	-27	.	-2	.
Cn1cnc(Sc2ncnc3nc[nH]c23)c1[N+](=O)[O-]	4	62*	.	4	.
O=C(N/N=C/c1ccc(O)c2ncccc12)c1cccc(Br)c1	19	55*	2	-3	1
COc1ccc(Cl)cc1-c1cc(C(=O)N[C@H](C)c2ccccc2)[nH]n1	.	4	.	.	.
CC1CCN(S(=O)(=O)c2ccc3c(c2)C(Cl)(Cl)C(=O)N3)CC1	.	4	.	.	.
COc1cccc(Nc2nc(C(N)Cc3ccc(Cl)cc3)cs2)n1 (stereo not drawn)	.	44	.	.	.
CNc1ncnc2c1ncn2[C@H]1CN(C2CCCC2)C[C@@H](CO)O1	.	2	.	.	.
CCOC(=O)c1ccccc1N/C=C/C(=O)c1cccs1	6	6	7	7	0.9
O=C(CN(c1cccc(C(F)(F)F)c1)S(=O)(=O)c1ccc(Cl)c([N+](=O)[O-])c1)NCc1ccccc1Cl	66*	2	-7	-1	1.1
CCC(C(=O)O/N=C(\N)c1ccc(C)cc1)c1ccccc1 (stereo not drawn)	4	72*	-7	3	1.1
COc1ccc(CN(C)C(=O)/C=C/[C@H]2O[C@@H](n3cnc4c(N)ncnc43)[C@H](O)[C@@H]2O)cc1OC	.	-22	.	.	.
COc1ccc(-c2cc(-c3ccccc3)no2)cc1	.	59*	.	?	.
CO[C@@H]1CN(C)C(=O)c2cc(NC(=O)Nc3cc(F)ccc3F)ccc2OC[C@H](C)N(C(=O)c2cnccn2)C[C@@H]1C	.	-23	.	.	.
CC1CCc2nc(NC(=O)Nc3ccc4c(c3)OCO4)sc2C1 (stereo not drawn)	36	19	53*	3	0.5
C/C=C/c1cccc(-c2nc(C(=O)NC3CCC3)cc3c2[C@H](CCO)N(S(=O)C(C)(C)C)C3)c1 (stereo partly drawn)	.	3	.	.	.
CCOc1ccc(OCc2ccc(C(=O)N3CCCC3)o2)cc1	10	2	1	-1	1
COc1ccc(C(CCN(Cc2ccc(OC)c(OC)c2)C(C)=O)c2ccccc2)cc1 (stereo not drawn)	-9	5	-5	-1	1.1
CCOc1ccc(NC(=O)c2nccnc2CO)cc1	25	49	63*	20	0.4
c1ccc(-c2noc(-c3cccc4ccccc34)n2)cc1	0	9	19	9	0.8
CC1(C(=O)Nc2cccc(OC(F)(F)F)c2)Cc2c(-c3cccc(C(N)=O)c3)ccnc2O1 (stereo not drawn)	.	15	.	.	.
SMILES	PPC-1+TRAIL kill	C8 TRAIL sens	FLuc inhib CS	Platelet DG rel	FLuc act counter
C=C1C(=O)C23C(O)C1CCC2C12CCCC(C)(COC(C)=O)C1C(O)C3(O)OC2 (stereo not drawn)	.	74*	.	.	.
CCCCCNCc1ccc(Cl)cc1	-3	0	0	-2	1
O=C(COC(=O)c1ccccn1)c1cccc(Br)c1	.	-9	.	-15	.
Cc1ccc(C(=O)O/N=C(\N)c2cccc([N+](=O)[O-])c2)cc1	20	56*	96*	8	0
CCCCCn1c2c(c(=N)c3ccccc31)CCC2	-1	0	.	70*	.
Cc1csc(=N)n1-c1ccc(Cl)cc1	-21	-6	11	7	0.9
CCc1nc2c(OCC(=O)c3ccc(F)cc3)cccn2c1N(C)C(=O)C(C)C	.	4	.	.	.
Cc1cccc(NC(=S)NNC(=O)c2csc3c2CCCC3)c1	8	44	57*	2	0.4

Assay outcomes deposited in PubChem by several laboratories.
